Calls of active or inactive are those of the source. The rule behind the calls is not given here.
Tests used:
[1] = molecular target: Cyclin-dependent kinase 2/cyclin E1 (Homo sapiens, UniProt P24941); assay: Inhibition of human CDK2-GST-tagged cyclin E using his-tagged Rb as substrate after 30 mins by scintillation counting method; format: protein-complex assay
[2] = molecular target: Cyclin-dependent kinase 1/cyclin B1 (Homo sapiens, UniProt P06493); assay: Inhibition of human CDK1-GST-tagged cyclin B using his-tagged Rb as substrate after 30 mins by scintillation counting method; format: protein-complex assay
Cyclin-dependent kinase 1/cyclin B1, sequence (P06493 whole entry): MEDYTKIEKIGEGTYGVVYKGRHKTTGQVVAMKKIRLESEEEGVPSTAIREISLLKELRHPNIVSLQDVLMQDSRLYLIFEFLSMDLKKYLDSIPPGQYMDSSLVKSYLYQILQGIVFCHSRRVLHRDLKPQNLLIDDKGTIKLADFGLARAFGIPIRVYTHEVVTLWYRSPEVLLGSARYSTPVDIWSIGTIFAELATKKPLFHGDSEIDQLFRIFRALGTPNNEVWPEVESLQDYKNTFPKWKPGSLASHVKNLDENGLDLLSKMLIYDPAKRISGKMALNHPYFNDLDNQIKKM
Cyclin-dependent kinase 1/cyclin B1, sequence (P14635 whole entry, further chain): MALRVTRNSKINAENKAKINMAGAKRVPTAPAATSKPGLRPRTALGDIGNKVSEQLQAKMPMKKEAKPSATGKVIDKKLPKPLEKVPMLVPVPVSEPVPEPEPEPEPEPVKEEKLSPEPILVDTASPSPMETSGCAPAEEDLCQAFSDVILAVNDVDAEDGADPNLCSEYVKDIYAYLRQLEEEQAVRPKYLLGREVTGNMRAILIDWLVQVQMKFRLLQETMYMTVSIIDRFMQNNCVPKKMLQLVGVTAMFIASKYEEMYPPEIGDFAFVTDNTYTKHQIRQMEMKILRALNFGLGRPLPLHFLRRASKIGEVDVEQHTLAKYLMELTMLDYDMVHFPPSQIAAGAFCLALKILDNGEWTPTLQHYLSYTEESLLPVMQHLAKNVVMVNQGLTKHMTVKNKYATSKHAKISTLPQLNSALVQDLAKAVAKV

[3] = molecular target: Insulin receptor (Homo sapiens, UniProt P06213); assay: Inhibition of insulin receptor using fluorescent substrate by IMAP assay
Insulin receptor, sequence (P06213 28-758 limits assumed): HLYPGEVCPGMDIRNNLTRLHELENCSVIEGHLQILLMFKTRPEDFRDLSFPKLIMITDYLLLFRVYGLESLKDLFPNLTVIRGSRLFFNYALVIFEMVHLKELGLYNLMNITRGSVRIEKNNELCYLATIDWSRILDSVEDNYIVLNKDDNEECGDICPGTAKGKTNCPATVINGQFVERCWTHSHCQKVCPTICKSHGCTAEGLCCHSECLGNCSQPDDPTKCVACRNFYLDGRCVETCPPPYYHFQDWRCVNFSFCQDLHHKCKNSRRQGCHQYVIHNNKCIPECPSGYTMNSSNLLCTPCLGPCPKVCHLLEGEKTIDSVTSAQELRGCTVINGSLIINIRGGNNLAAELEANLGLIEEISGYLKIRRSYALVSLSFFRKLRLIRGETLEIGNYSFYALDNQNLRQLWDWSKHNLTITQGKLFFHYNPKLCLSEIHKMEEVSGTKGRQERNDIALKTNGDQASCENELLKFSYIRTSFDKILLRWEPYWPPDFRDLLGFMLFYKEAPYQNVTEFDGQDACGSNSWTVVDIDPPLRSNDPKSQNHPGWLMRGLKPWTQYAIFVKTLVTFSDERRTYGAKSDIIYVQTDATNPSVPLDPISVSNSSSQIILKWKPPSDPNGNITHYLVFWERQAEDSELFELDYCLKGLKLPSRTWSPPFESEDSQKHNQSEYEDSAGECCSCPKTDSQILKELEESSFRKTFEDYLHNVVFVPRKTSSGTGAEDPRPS
Insulin receptor, sequence (P06213 763-1382 limits assumed): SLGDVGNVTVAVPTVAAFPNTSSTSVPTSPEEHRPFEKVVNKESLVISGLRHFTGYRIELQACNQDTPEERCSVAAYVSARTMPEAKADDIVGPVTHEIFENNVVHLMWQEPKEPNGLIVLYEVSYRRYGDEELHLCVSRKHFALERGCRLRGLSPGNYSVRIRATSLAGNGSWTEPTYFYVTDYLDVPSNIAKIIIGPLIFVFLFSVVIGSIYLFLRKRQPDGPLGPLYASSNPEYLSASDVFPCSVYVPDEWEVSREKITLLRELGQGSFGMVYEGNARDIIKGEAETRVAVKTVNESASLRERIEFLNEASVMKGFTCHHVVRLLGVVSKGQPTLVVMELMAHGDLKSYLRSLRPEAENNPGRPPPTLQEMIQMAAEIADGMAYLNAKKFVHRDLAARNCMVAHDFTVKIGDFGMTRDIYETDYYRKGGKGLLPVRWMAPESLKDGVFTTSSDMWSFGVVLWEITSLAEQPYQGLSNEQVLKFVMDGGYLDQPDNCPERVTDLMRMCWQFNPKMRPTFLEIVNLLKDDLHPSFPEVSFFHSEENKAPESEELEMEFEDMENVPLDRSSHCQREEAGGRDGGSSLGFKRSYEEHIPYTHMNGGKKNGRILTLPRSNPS
How it was run: (§1)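 Run in-house using IMAP: phosphorylated fluorescent peptide substrate binds preferentially to immobilized metal beads, which quantifies kinase activity. ATP at 3× the Km of each enzyme.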

[4] = Inhibition of JNK using fluorescent substrate by IMAP assay; how it was run: as §1
[5] = molecular target: Cyclin-dependent kinase 4 (Homo sapiens) (UniProt P11802); assay: Inhibition of CDK4-mediated Rb phosphorylation at ser 795 in human HCT116 cells at IC50 after 4 hrs by immunoblot analysis; format: cell-based; details: HCT-116
Cyclin-dependent kinase 4 (Homo sapiens), sequence (P11802 whole entry): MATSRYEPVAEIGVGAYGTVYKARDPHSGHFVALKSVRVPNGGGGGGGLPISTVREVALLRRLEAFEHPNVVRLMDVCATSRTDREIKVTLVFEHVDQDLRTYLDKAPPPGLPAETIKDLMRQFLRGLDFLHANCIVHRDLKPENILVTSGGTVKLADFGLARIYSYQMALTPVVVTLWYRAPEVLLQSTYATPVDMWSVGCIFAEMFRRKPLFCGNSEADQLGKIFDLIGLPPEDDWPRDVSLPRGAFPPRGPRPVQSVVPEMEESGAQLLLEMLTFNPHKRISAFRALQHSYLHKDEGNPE
How it was run: (§2)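 Asynchronous HCT-116 cells (DMEM, 3 mM HEPES, 10% serum, 37 °C, 5% CO₂) were given increasing inhibitor doses for 4 or 24 h. Lysis in NETN with phosphatase and protease inhibitors, then SDS-PAGE, nitrocellulose transfer and immunoblot for phospho-Rb (Ser-795) with HRP secondary and chemiluminescence.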

[6] = molecular target: Cyclin-dependent kinase 4 (Homo sapiens) (UniProt P11802); assay: Inhibition of CDK4-mediated Rb phosphorylation at ser 795 in human HCT116 cells at IC90 after 4 hrs by immunoblot analysis; format: cell-based; details: HCT-116; how it was run: as §2
[7] = molecular target: Cyclin-dependent kinase 4 (Homo sapiens) (UniProt P11802); assay: Inhibition of CDK4-mediated Rb phosphorylation at ser 795 in human HCT116 cells at IC50 after 24 hrs by immunoblot analysis; format: cell-based; details: HCT-116; how it was run: as §2
[8] = system: HCT-116; assay: Antiproliferative activity against human HCT116 cells assessed as inhibition of S phase after 48 hrs by MTT assay; format: functional, cell-based; details: HCT-116, 48 h
How it was run: (§3)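 Cells grown in DMEM with 3 mM HEPES and 10% Serum Supreme at 37 °C, 5% CO2. Proliferation read by MTT assay 48 h after drug addition; IC50 given as mean of two separate determinations, each in duplicate.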

[9] = system: SW480; assay: Antiproliferative activity against human SW480 cells assessed as inhibition of S phase after 48 hrs by MTT assay; format: functional, cell-based; details: SW480, 48 h; how it was run: as §3
[10] = system: MDA-MB-453; assay: Antiproliferative activity against human MDA-MB-453 assessed as inhibition of S phase cells after 48 hrs by MTT assay; format: functional, cell-based; details: MDA-MB-453, 48 h; how it was run: as §3
[11] = system: HeLa; assay: Cell cycle arrest in human HeLa cells assessed as accumulation at S phase at 2 uM treated 2 hr and measured 8 hr post double thymidine-synchrony release using propidium iodide staining by FACS analysis (reference value: 8 %); format: functional
How it was run: (§4)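 Cells harvested at set times post-release, fixed in 70% ethanol, stained with 5 μg/ml propidium iodide plus 0.5 mg/ml RNase A, and analysed by flow cytometry. Cell-cycle phase fractions calculated by ModFit.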

[12] = system: HeLa; assay: Cell cycle arrest in human HeLa cells assessed as accumulation at G2/M phase at 2 uM treated 2 hr and measured 8 hr post double thymidine-synchrony release using propidium iodide staining by FACS analysis (reference value: 86 %); format: functional; how it was run: as §4
[13] = system: HeLa; assay: Cell cycle arrest in human HeLa cells assessed as accumulation at G1 phase at 2 uM treated 2 hr and measured 10 hr post double thymidine-synchrony release using propidium iodide staining by FACS analysis (reference value: 68 %); format: functional
[14] = Cell cycle arrest in human SK-MEL-13 cells assessed as accumulation at G1 phase at 2 uM treated 1 hr and measured 10 hr post double hydroxyurea-synchrony release using propidium iodide staining by FACS analysis (reference value: 14 %); format: functional, cell-based
How it was run: (§5)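 SK-Mel-13 cells synchronized with 2 mM hydroxyurea, then treated with 2 μM CDK4 inhibitor or left untreated 1 h after release. Harvested at indicated times post-release, ethanol-fixed, propidium iodide/RNase stained, and DNA content read by FACS. Proportions of G1, S and G2/M cells derived with ModFit.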

[15] = Cell cycle arrest in human SK-MEL-13 cells assessed as accumulation at G2/M phase at 2 uM treated 1 hr and measured 10 hr post double hydroxyurea-synchrony release using propidium iodide staining by FACS analysis (reference value: 70 %); format: functional, cell-based; how it was run: as §5
[16] = system: A2058; assay: Cell cycle arrest in human A2058 cells assessed as accumulation at G2/M phase at 2 uM treated 1 hr and measured 12 hr post double hydroxyurea-synchrony release using propidium iodide staining by FACS analysis (reference value: 39 %); format: functional
[17] = system: HeLa; assay: Cell cycle arrest at G2 phase in human HeLa cells assessed as delay in phosphotyrosine 15 CDK1 accumulation at 2 uM treated at early S phase measured after 6-14 hr post thymidine-synchrony release by immunoblot method; format: functional, cell-based
How it was run: (§6)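 HeLa cells synchronized by double thymidine block and released, treated with 2 μM inhibitor in early S phase, or left untreated. Harvested at set times after release, lysed in NETN with phosphatase and protease inhibitors, run on SDS-PAGE and immunoblotted for cyclin B1 and phosphotyrosine 15 CDK1/2, with cyclin D3 as loading control. Detection by HRP secondary and ECL.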

[18] = system: HeLa; assay: Cell cycle arrest at G2 phase in human HeLa cells assessed as delay in phosphotyrosine 15 CDK2 accumulation at 2 uM treated at early S phase measured after 6-14 hr post thymidine-synchrony release by immunoblot method; format: functional, cell-based; how it was run: as §6
[19] = system: HeLa; assay: Cell cycle arrest at G2 phase in human HeLa cells at 2 uM treated 8 hr and measured 12 hr post-synchrony release using Propidium iodide staining by FACS analysis in presence of p38 MAPK inhibitor SB203580; format: functional, cell-based
[20] = system: MDA-MB-435; assay: Toxicity in human MDA-MB-435 cells at IC50 after 3 days by MTT assay; format: cell-based; details: mda-mb-435, 72 h
[21] = system: HeLa; assay: Cell cycle arrest in synchronized human HeLa cells assessed as large multinuclear cell formation at 2 uM by time-lapse microscopy; format: functional, cell-based
[22] = system: HeLa; assay: Cell cycle arrest in human HeLa cells transfected with cyclin D3 siRNA at 2 uM measured after 8 to 20 hr post hydroxyurea-synchrony release by time-lapse microscopy; format: functional, cell-based
How it was run: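 HeLa cells transfected with 20 nM cyclin D3 siRNA number 1 or scrambled siRNA, then synchronized by overnight 2 mM hydroxyurea block and released. Treated with CDK4 inhibitor, siRNA, or both; entry into mitosis followed by time-lapse microscopy.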

[23] = system: HeLa; assay: Induction of abberent mitosis in human HeLa cells assessed as lagging chromosomes at astral side of spindle microtubules at 2 uM treated 1 hr and measured 12 hr post thymidine-synchrony release by fluorescence microscopy; format: functional, cell-based
[24] = system: HeLa; assay: Effect on aurora B protein expression in human HeLa cells at 2 uM measured 14 hr post thymidine-synchrony release by immunoblot analysis; format: functional, cell-based
How it was run: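 Synchronized HeLa cells given 2 μM CDK4 inhibitor in early S phase and harvested at set times post-release. Lysed in supplemented NETN buffer on ice for 20 min. Lysates run on SDS-PAGE and immunoblotted for survivin, borealin and other chromosomal passenger proteins, with ECL detection. Cyclin D3 served as loading control.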

[25] = system: HeLa; assay: Cell cycle arrest in human HeLa cells assessed as accumulation at S phase at 2 uM treated 6 hr and measured 10 hr post double thymidine-synchrony release using propidium iodide staining by FACS analysis (reference value: 1 %); format: functional; how it was run: as §4

For `COc1cccc(C(=O)c2sc(Nc3ccc(N4CCN(C(C)C)CC4)cc3)nc2N)c1`, which IC50 [1] is on record?
Its IC50 is 4.14 µM.

And the IC50 [2]?
Its IC50 is 1.97 µM.

What about the IC50 [3] of the same compound?
Its IC50 is 24 µM.

What about the IC50 [4] of the same compound?
The IC50 was greater than 50 µM.

And the inhibition [5]?
The inhibition was “Active”.

What about the inhibition [6] of the same compound?
Its inhibition is “Active”.

What about the inhibition [7] of the same compound?
The inhibition was “Active”.

What about the IC50 [8] of the same compound?
Its IC50 is 1.1 µM.

And the IC50 [9]?
The IC50 was 1.06 µM.

And the IC50 [10]?
The IC50 was 0.71 µM.

And the Activity [11]?
Its Activity is 9%.

And the Activity [12]?
Its Activity is 84%.

What about the Activity [13] of the same compound?
The Activity was 4%.

And the Activity [14]?
The Activity was 11%.

What about the Activity [15] of the same compound?
Its Activity is 75%.

What about the Activity [16] of the same compound?
Its Activity is 60%.

What about the Activity [17] of the same compound?
The Activity was “Active”.

And the Activity [18]?
The Activity was “Active”.

And the Activity [19]?
Its Activity is “Active”.

And the Activity [20]?
The Activity was “Toxic”.

What about the Activity [21] of the same compound?
Its Activity is “Active”.

And the Activity [22]?
Its Activity is “Active”.

And the Activity [23]?
The Activity was “Active”.

What about the Activity [24] of the same compound?
Its Activity is “inactive”.

What about the Activity [25] of the same compound?
Its Activity is 1%.

What does the source list for `CN1CCN(c2ccc(Nc3nc(N)c(C(=O)c4ccc5c(c4)OCCO5)s3)cc2)CC1`?
IC50 [1]: 2.36 µM; IC50 [2]: 3.04 µM; IC50 [3]: 71 µM; IC50 [4]: > 50 µM; inhibition [5]: Active; inhibition [6]: Active; inhibition [7]: Active; IC50 [8]: 3.85 µM; IC50 [9]: 3.67 µM; IC50 [10]: 1.45 µM; Activity [11]: 9%; Activity [12]: 84%; Activity [13]: 4%; Activity [14]: 11%; Activity [15]: 75%; Activity [16]: 60%; Activity [17]: Active; Activity [18]: Active; Activity [19]: Active; Activity [20]: Toxic; Activity [21]: Active; Activity [22]: Active; Activity [23]: Active; Activity [24]: inactive; Activity [25]: 1%

— ChEMBL document CHEMBL1955770, “Inhibition of S/G2 phase CDK4 reduces mitotic fidelity” (J Biol Chem, 2006)
